Drawing on PubChem BioAssay AID623915 (Johns Hopkins Ion Channel Center, 2012), this text covers IC50 and outcome for six compounds.

Values joined by “and” are separate entries in the source; they are usually repeats but may differ in a detail not shown here. Equal values may be shown once. Active and inactive are the calls of the source.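 The calls were made as follows: active = more than 50% block of the TASK1 potassium channel current at 10 µM; inactive = the rest.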

Potassium channel subfamily K member 3 (Rattus norvegicus), sequence (O54912 whole entry, looked up): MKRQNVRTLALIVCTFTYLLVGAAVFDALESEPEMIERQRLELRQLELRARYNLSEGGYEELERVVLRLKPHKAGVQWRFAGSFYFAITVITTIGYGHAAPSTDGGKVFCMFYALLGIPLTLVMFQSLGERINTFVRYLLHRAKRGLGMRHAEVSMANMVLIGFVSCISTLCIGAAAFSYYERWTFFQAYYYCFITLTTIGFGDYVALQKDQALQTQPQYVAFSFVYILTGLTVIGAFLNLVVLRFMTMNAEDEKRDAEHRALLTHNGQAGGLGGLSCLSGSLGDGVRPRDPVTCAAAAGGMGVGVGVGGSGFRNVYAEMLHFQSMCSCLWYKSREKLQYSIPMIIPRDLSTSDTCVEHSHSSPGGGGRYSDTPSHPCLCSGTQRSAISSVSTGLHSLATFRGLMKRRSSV

This assay has as its target Potassium channel subfamily K member 3 (Rattus norvegicus) (UniProt O54912). The experiment in a line: TASK1 (KCNK3) current inhibitors, SAR follow-up, selectivity assay for KCNK9 inhibitor project, automated electrophysiology, QPatch, CHO cells (AID 623915). The conditions noted are these: QPatch whole-cell current inhibition. The procedure, abridged:
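Detection: automated patch clamp, current read at -30 mV; material: Inducible-TASK1 CHO cells; schedule: 5 min exposure at each compound concentration; medium: external bath solution with 140 mM K+, pH 7.40; read-out: per-cell IC50 from Hill fit, slope one, fractional block 0–1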
Background: The patch-clamp technique gives a direct electrical read-out from membranes.
Consider `CC(C1CC2CCC1C2)n1c(-c2ccco2)n[nH]c1=S` (stereo unspecified), for which the IC50 – broadly, the midpoint of a concentration-inhibition curve – was 820 nM. On to `C[C@H]([C@@H]1CC2CC[C@H]1C2)n1c(-c2ccsc2)n[nH]c1=S`, for which the outcome was inactive. Take `C[C@@H]([C@@H]1CC2CC[C@H]1C2)n1c(-c2ccco2)n[nH]c1=S`: the IC50 was 3200 nM. Same read-out and setting: with `C[C@H](C1CCCCC1)n1c(-c2ccsc2)n[nH]c1=S` the figure was 6430 nM; with `C[C@@H]([C@@H]1CC2CC[C@H]1C2)n1c(-c2ccsc2)n[nH]c1=S`, 1960 nM and 6430 nM. Same read-out and setting: with `CC(C1CC2CCC1C2)n1c(-c2ccco2)nn(CCc2ccncc2)c1=S` (stereo unspecified) the figure was 1850 nM.
